The source made the active and inactive calls.
Experiments:
[1] = system: Paracentrotus lividus; assay: Antimitotic activity against sea urichin L embryo model assessed as cleavage alteration after 2.5 to 5.5 hrs of fertilization by sea urichin embryo assay; assay type: functional
[2] = system: Paracentrotus lividus; assay: Antimitotic activity against sea urichin L embryo model assessed as full mitotic arrest by sea urichin embryo assay; assay type: functional
[3] = system: Paracentrotus lividus; assay: Antimitotic activity against sea urichin L embryo model assessed as embryo spinning by sea urichin embryo assay; assay type: functional
[4] = system: Paracentrotus lividus; assay: Induction of mitotic spindle defects in sea urichin L embryo model assessed as aberrant mitotic spindles by conventional light microscopy; assay type: functional, organism-based
Summary of the method: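 Eggs exposed 8−15 min postfertilization, incubated at 21 °C. Mitotic apparatus examined by light microscopy at 1 h (first cleavage anaphase) and 2.5 h postfertilization, scored for aberrant, multipolar or absent spindles.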

[5] = system: Paracentrotus lividus; assay: Antimitotic activity against sea urichin L embryo model assessed as death of embryo at hatched blastula stage by sea urichin embryo assay; assay type: functional
[6] = system: Paracentrotus lividus; assay: Antimitotic activity against sea urichin L embryo model assessed as inhibition of skeletal spiculae growth by sea urichin embryo assay; assay type: functional
Summary of the method: (§1)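 Hatched free-swimming blastulae (8−9 h postfertilization) exposed to compound and followed to four-arm pluteus (34−36 h). Scored for spicule growth inhibition or arrest at late gastrula. Gametes obtained by intracoelomic 0.5 M KCl; embryos grown in filtered seawater at room temperature with paddle stirring, monolayer up to 2000 embryos/mL. Stocks in DMSO diluted with EtOH, or in water.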

[7] = system: Paracentrotus lividus; assay: Induction of mitotic spindle defects in sea urichin L embryo model assessed as formation of aberrant mitotic spindles at 2 uM by conventional light microscopy
[8] = system: Paracentrotus lividus; assay: Antimitotic activity against sea urichin L embryo model assessed as late gastrula stage by sea urichin embryo assay; assay type: functional; summary of the method: as §1
[9] = system: Paracentrotus lividus; assay: Induction of mitotic spindle defects in sea urichin L embryo model assessed as complete blocked of spindle assembly at 50 nM by conventional light microscopy
[10] = system: Paracentrotus lividus; assay: Toxicity in sea urichin L embryo assessed as development up to 4 uM; assay type: organism-based; conditions: in vivo
Summary of the method: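 Fertilized eggs exposed 8−15 min postfertilization to 2-fold decreasing concentrations, with cleavage alteration or arrest scored at 2.5−5.5 h. Effective threshold concentration defined as the lowest giving 100% cleavage alteration and embryo death before hatching, with no effect at 2-fold lower. Final DMSO ≤0.05% and EtOH ≤1%. Run in duplicate.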

[11] = system: HL-60; assay: Cytotoxicity against human HL60 cells by MTT assay; assay type: functional, cell-based
[12] = system: MOLT-4; assay: Cytotoxicity against human MOLT4 cells by MTT assay; assay type: functional; conditions: read-out: LD50 (the source's name)
[13] = system: BALL-1; assay: Cytotoxicity against human BALL-1 cells by MTT assay; assay type: functional; conditions: read-out: LD50 (the source's name)
[14] = Cytotoxicity against human NUGC3 cells by MTT assay; assay type: functional; conditions: NUGC-3, read-out: LD50 (the source's name)

SMILES	EC [1] [µM]	EC [2] [µM]	EC [3] [µM]	Activity [4]	EC [5] [µM]	EC [6] [µM]	Activity [7]	EC [8] [µM]	Activity [9]	Activity [10]	IC50 [11] [µM]	CC50 [12] [µM]	CC50 [13] [µM]	CC50 [14] [µM]
C[C@@]12CC[C@@H]3[C@@](CC[C@H]4[C@@]3(C)CCC[C@@]4(C)C(=O)OCCOCCOCCOCC[P+](c3ccccc3)(c3ccccc3)c3ccccc3)(CC1=O)C2.[Br-]	1	2	>10	Active										
COc1cc([C@@H]2c3cc4c(cc3[C@@H](O[C@@H]3O[C@@H]5CO[C@@H](C)O[C@H]5[C@H](O)[C@H]3O)[C@H]3COC(=O)[C@H]23)OCO4)cc(OC)c1O [ETOPOSIDE]	0.5	>68	>68		40	4								
C[C@@]12CC[C@@H]3[C@@](CC[C@H]4[C@@]3(C)CCC[C@@]4(C)C(=O)OCCOCCOCC[P+](c3ccccc3)(c3ccccc3)c3ccccc3)(CC1=O)C2.[Br-]	1	2	>10	Active										
C[C@@]12CC[C@@H]3[C@@](CC[C@H]4[C@@]3(C)CCC[C@@]4(C)C(=O)OCCOCCOCCOCCOCC[P+](c3ccccc3)(c3ccccc3)c3ccccc3)(CC1=O)C2.[Br-]	1	4	>10	Active										
C[C@@]12CC[C@@H]3[C@@](CC[C@H]4[C@@]3(C)CCC[C@@]4(C)C(=O)OCCCCCC[P+](c3ccccc3)(c3ccccc3)c3ccccc3)(CC1=O)C2.[Br-]	2	>4	>4	Active	1		Active							
COC(=O)Nc1nc2cc(C(=O)c3cccs3)ccc2[nH]1 [NOCODAZOLE]	0.005	0.1	0.1		>0.5			0.02	Active					
C[C@@]12CC[C@@H]3[C@@](CC[C@H]4[C@@]3(C)CCC[C@@]4(C)C(=O)O)(CC1=O)C2 [ISOSTEVIOL]	>4	>4	>4							Non-toxic	75	84	87	167
CC[N+](CC)(CC)CCOCCOCCOC(=O)[C@]1(C)CCC[C@@]2(C)[C@@H]3CC[C@@]4(C)C[C@]3(CC[C@@H]21)CC4=O.[Br-]	>100	>100	>100			40								
CC[N+](CC)(CC)CCOCCOCCOCCOC(=O)[C@]1(C)CCC[C@@]2(C)[C@@H]3CC[C@@]4(C)C[C@]3(CC[C@@H]21)CC4=O.[Br-]	>100	>100	>100			100								
C[C@@]12CC[C@@H]3[C@@](CC[C@H]4[C@@]3(C)CCC[C@@]4(C)C(=O)OCCCCCCCC[P+](c3ccccc3)(c3ccccc3)c3ccccc3)(CC1=O)C2.[Br-]	2	>4	>4	Active	0.5									
CC(=O)O[C@H]1C(=O)[C@@]2(C)[C@H]([C@H](OC(=O)c3ccccc3)[C@]3(O)C[C@H](OC(=O)[C@H](O)[C@@H](NC(=O)c4ccccc4)c4ccccc4)C(C)=C1C3(C)C)[C@]1(OC(C)=O)CO[C@@H]1C[C@@H]2O [PACLITAXEL]	0.5	>10	>10		2									
C[C@@]12CC[C@@H]3[C@@](CC[C@H]4[C@@]3(C)CCC[C@@]4(C)C(=O)OCCC[P+](c3ccccc3)(c3ccccc3)c3ccccc3)(CC1=O)C2.[Br-]	2	>4	>4	Active	4									

Reference: ChEMBL document CHEMBL3585256, “Triphenylphosphonium Cations of the Diterpenoid Isosteviol: Synthesis and Antimitotic Activity in a Sea Urchin Embryo Model” (J Nat Prod, 2015)
